As a reminder, the ED50 is the dose at which the effect has come halfway, by size or by number of responders. A word on the IC50: it is the concentration needed to halve the response being measured. A high value points to weaker potency in that assay.

The values below come from ChEMBL document CHEMBL1140861, “Short antisense oligonucleotides with novel 2'-4' conformationaly restricted nucleoside analogues show improved potency without increased toxicity in animals” (J Med Chem, 2009).

Data set [1] concerns Mus musculus. Put plainly: Hepatotoxicity in BALB/c mouse assessed as increase in liver ALT level at 35 mg/kg, ip after 72 hrs. The conditions noted are these: in vivo. Set-up: dose 35 mg/kg, route intraperitoneal. Type of data set: toxicity, organism-based. The essentials: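 Single ip injection of 35 mg/kg ASO into male Balb/c mice, 6 weeks old, n = 4 per group, saline control; sacrificed 72 h after dosing and ALT recorded; ANOVA with Tukey's post hoc test.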

Data set [2] deals with Mus musculus. The data set is described as follows: Reduction of PTEN mRNA level in ip dosed BALB/c mouse liver after 72 hrs. In kind it is functional.
For a further data set, the system named is bEND. Put plainly: Reduction in mouse PTEN mRNA level expressed in mouse bEND cells. Type of data set: functional, cell-based. The procedure, abridged: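 bEND mouse brain endothelial cells transfected with ASO using lipofectin; PTEN mRNA reduction measured over a dose range; IC50 taken from dose-response curves.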
Data set [3] is filed under the species Mus musculus. The data set is described as follows: Binding affinity to mouse PTEN mRNA assessed as melting temperature. The procedure, abridged:
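Tm of ASO–RNA duplex, i.e. melting temperature of the ASO hybridised to its complementary RNA.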

For data set [4], the system named is Mus musculus. The data set is described as follows: Toxicity in BALB/c mouse assessed as reduction in body weight at 0.5 mg/kg, ip administered twice a week for 3 weeks measured after 72 hrs of last dose. In kind it is organism-based. Details: dose 0.5 mg/kg, route intraperitoneal. The following applies: in vivo. The essentials:
(§1)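 Male Balb/c mice, 6 weeks old, dosed ip twice weekly for 3 weeks at 0.5, 1.5, 4.7 and 15 mg/kg (two ASOs) or 0.7, 2.3, 7.2 and 23 mg/kg (MOE control); sacrificed 72 h after last dose; ALT, liver PTEN mRNA, liver and spleen weights and body weight gain assessed; ED50 derived; errors as sd.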

Data set [5] relates to Mus musculus. The data set is described as follows: Toxicity in BALB/c mouse assessed as reduction in body weight at 1.5 mg/kg, ip administered twice a week for 3 weeks measured after 72 hrs of last dose. Type of data set: organism-based. Set-up: dose 1.5 mg/kg, route intraperitoneal. The following applies: in vivo. The procedure, abridged: as §1
In data set [6] the test system is Mus musculus. Put plainly: Toxicity in BALB/c mouse assessed as reduction in body weight at 15 mg/kg, ip administered twice a week for 3 weeks measured after 72 hrs of last dose. Type of data set: organism-based. Set-up: dose 15 mg/kg, route intraperitoneal. The following applies: in vivo. The essentials:
as §1

Data set [7] deals with Mus musculus. Put plainly: Hepatotoxicity in BALB/c mouse assessed as increase in liver ALT level at 4.7 mg/kg, ip administered twice a week for 3 weeks measured after 72 hrs of last dose. Type of data set: toxicity, organism-based. Details: dose 4.7 mg/kg, route intraperitoneal. The conditions noted are these: in vivo. The essentials: as §1
Data set [8] concerns Mus musculus. Put plainly: Reduction of PTEN level in ip dosed BALB/c mouse liver at 37 mg/kg by Western blot analysis. Type of data set: functional, organism-based. Details: dose 37 mg/kg.
Data set [9] relates to Mus musculus. Put plainly: Metabolic stability in BALB/c mouse liver assessed as antisense oligonucleotide level at 18 mg/kg. Type of data set: ADME, organism-based. Details: dose 18 mg/kg. The following applies: in vivo.
The test system of data set [10] is Mus musculus. Put plainly: Toxicity in BALB/c mouse assessed as reduction in body weight at 4.7 mg/kg, ip administered twice a week for 3 weeks measured after 72 hrs of last dose. In kind it is organism-based. Set-up: dose 4.7 mg/kg, route intraperitoneal. The conditions noted are these: in vivo. The procedure, abridged:
as §1

The test system of data set [11] is Mus musculus. The data set is described as follows: Hepatotoxicity in BALB/c mouse assessed as increase in liver ALT level at 15 mg/kg, ip administered twice a week for 3 weeks measured after 72 hrs of last dose. In kind it is toxicity, organism-based. Set-up: dose 15 mg/kg, route intraperitoneal. The following applies: in vivo. The essentials: as §1
For data set [12], the system named is Mus musculus. The data set is described as follows: Hepatotoxicity in BALB/c mouse assessed as increase in liver ALT level at 0.5 mg/kg, ip administered twice a week for 3 weeks measured after 72 hrs of last dose. In kind it is toxicity, organism-based. Details: dose 0.5 mg/kg, route intraperitoneal. The conditions noted are these: in vivo. The procedure, abridged:
as §1

Data set [13] relates to Mus musculus. The data set is described as follows: Hepatotoxicity in BALB/c mouse assessed as increase in liver ALT level at 1.5 mg/kg, ip administered twice a week for 3 weeks measured after 72 hrs of last dose. In kind it is toxicity, organism-based. Details: dose 1.5 mg/kg, route intraperitoneal. The conditions noted are these: in vivo. The procedure, abridged: as §1

Active and inactive are the calls of the source. The calls are words filed in the database; no cut-off is given here.

With `COC[C@@H]1O[C@H]2[C@H](n3ccc(=O)[nH]c3=O)O[C@]1(COP(O)(=S)O[C@@H]1[C@H]3O[C@H](COC)[C@]1(COP(O)(=S)OC[C@H]1O[C@@H](n4cnc5c(N)ncnc54)[C@H](O)[C@@H]1OP(O)(=S)OC[C@H]1O[C@@H](n4cc(C)c(=O)[nH]c4=O)[C@H](O)[C@@H]1OP(O)(=S)OC[C@H]1O[C@@H](n4cnc5c(=O)[nH]c(N)nc54)[C@H](O)[C@@H]1OP(O)(=S)OC[C@H]1O[C@@H](n4cnc5c(=O)[nH]c(N)nc54)[C@H](O)[C@@H]1OP(O)(=S)OC[C@H]1O[C@@H](n4ccc(N)nc4=O)[C@H](O)[C@@H]1OP(O)(=S)OC[C@H]1O[C@@H](n4cc(C)c(=O)[nH]c4=O)[C@H](O)[C@@H]1OP(O)(=S)OC[C@H]1O[C@@H](n4cnc5c(=O)[nH]c(N)nc54)[C@H](O)[C@@H]1OP(O)(=S)OC[C@H]1O[C@@H](n4ccc(N)nc4=O)[C@H](O)[C@@H]1OP(O)(=S)OC[C@H]1O[C@@H](n4cnc5c(N)ncnc54)[C@H](O)[C@@H]1OP(O)(=S)OC[C@H]1O[C@@H](n4cnc5c(=O)[nH]c(N)nc54)[C@H](O)[C@@H]1OP(O)(=S)OC[C@]14O[C@@H](n5ccc(N)nc5=O)[C@H](O[C@H]1COC)[C@@H]4OP(O)(=S)OC[C@]14O[C@@H](n5ccc(=O)[nH]c5=O)[C@H](O[C@H]1COC)[C@@H]4O)O[C@H]3n1ccc(N)nc1=O)[C@H]2O` (stereo partly specified), in the data set with Mus musculus [1], the Activity result is “Non-toxic”.

As to `COCCO[C@@H]1[C@H](O)[C@@H](COP(O)(=S)O[C@H]2[C@@H](OCCOC)[C@H](n3ccc(=O)[nH]c3=O)O[C@@H]2COP(O)(=S)O[C@H]2C[C@H](n3cc(C)c(=O)[nH]c3=O)O[C@@H]2COP(O)(=S)O[C@H]2[C@@H](O)[C@H](n3cnc4c3N=CNC4N)O[C@@H]2COP(O)(=S)O[C@H]2[C@@H](O)[C@H](n3cnc4c(=O)[nH]c(N)nc43)O[C@@H]2COP(O)(=S)O[C@H]2[C@@H](O)[C@H](n3ccc(N)nc3=O)O[C@@H]2COP(O)(=S)O[C@H]2[C@@H](O)[C@H](n3cnc4c(N)ncnc43)O[C@@H]2COP(O)(=S)O[C@H]2[C@@H](O)[C@H](n3ccc(N)nc3=O)O[C@@H]2COP(O)(=S)O[C@H]2[C@@H](O)[C@H](n3cc(C)c(=O)[nH]c3=O)O[C@@H]2COP(O)(=S)O[C@H]2[C@@H](O)[C@H](n3cnc4c(=O)[nH]c(N)nc43)O[C@@H]2COP(O)(=S)O[C@H]2[C@@H](O)[C@H](n3cnc4c(=O)[nH]c(N)nc43)O[C@@H]2COP(O)(=S)O[C@H]2[C@@H](O)[C@H](n3ccc(N)nc3=O)O[C@@H]2COP(O)(=S)O[C@H]2[C@@H](OCCOC)[C@H](n3cc(C)c(N)nc3=O)O[C@@H]2COP(O)(=S)O[C@H]2[C@@H](OCCOC)[C@H](n3ccc(=O)[nH]c3=O)O[C@@H]2COP(=O)(O)O)O[C@H]1n1cc(C)c(N)nc1=O` (stereo partly specified), the ED50 with Mus musculus [2] is > 45 mg/kg. In addition, the IC50 with bEND was > 20 nM. For the same molecule, the Tm in the data set listed under Mus musculus [3] amounted to 50.8 °C.

The molecule `COC[C@H]1O[C@H]2[C@H](n3cc(C)c(N)nc3=O)O[C@]1(COP(O)(=S)O[C@H]1[C@H]3O[C@H](COC)[C@]1(COP(O)(=S)O[C@H]1C[C@H](n4cc(C)c(=O)[nH]c4=O)O[C@@H]1COP(O)(=S)O[C@H]1[C@@H](O)[C@H](n4cnc5c4N=CNC5N)O[C@@H]1COP(O)(=S)O[C@H]1[C@@H](O)[C@H](n4cnc5c(=O)[nH]c(N)nc54)O[C@@H]1COP(O)(=S)O[C@H]1[C@@H](O)[C@H](n4ccc(N)nc4=O)O[C@@H]1COP(O)(=S)O[C@H]1[C@@H](O)[C@H](n4cnc5c(N)ncnc54)O[C@@H]1COP(O)(=S)O[C@H]1[C@@H](O)[C@H](n4ccc(N)nc4=O)O[C@@H]1COP(O)(=S)O[C@H]1C[C@H](n4cc(C)c(=O)[nH]c4=O)O[C@@H]1COP(O)(=S)O[C@H]1[C@@H](O)[C@H](n4cnc5c(=O)[nH]c(N)nc54)O[C@@H]1COP(O)(=S)O[C@H]1[C@@H](O)[C@H](n4cnc5c(=O)[nH]c(N)nc54)O[C@@H]1COP(O)(=S)O[C@H]1[C@@H](O)[C@H](n4ccc(N)nc4=O)O[C@@H]1COP(O)(=S)O[C@H]1[C@H]4O[C@H](COC)[C@]1(COP(O)(=S)O[C@H]1[C@H]5O[C@H](COC)[C@]1(CO)O[C@H]5n1ccc(=O)[nH]c1=O)O[C@H]4n1cc(C)c(N)nc1=O)O[C@H]3n1ccc(=O)[nH]c1=O)[C@H]2O` (stereo partly specified) showed an ED50 in the data set with Mus musculus [2] of 29 mg/kg. The molecule further showed an IC50 in the data set with bEND of 6 nM. Moreover, the Tm in the data set filed under Mus musculus [3] turned out to be 56.9 °C.

In the case of `Cc1cn([C@@H]2O[C@@]3(COP(O)(=S)O[C@H]4[C@H]5O[C@H](C)[C@]4(COP(O)(=S)O[C@H]4C[C@H](n6cc(C)c(=O)[nH]c6=O)O[C@@H]4COP(O)(=S)O[C@H]4[C@@H](O)[C@H](n6cnc7c6N=CNC7N)O[C@@H]4COP(O)(=S)O[C@H]4[C@@H](O)[C@H](n6cnc7c(=O)[nH]c(N)nc76)O[C@@H]4COP(O)(=S)O[C@H]4[C@@H](O)[C@H](n6ccc(N)nc6=O)O[C@@H]4COP(O)(=S)O[C@H]4[C@@H](O)[C@H](n6cnc7c(N)ncnc76)O[C@@H]4COP(O)(=S)O[C@H]4[C@@H](O)[C@H](n6ccc(N)nc6=O)O[C@@H]4COP(O)(=S)O[C@H]4[C@@H](O)[C@H](n6cc(C)c(=O)[nH]c6=O)O[C@@H]4COP(O)(=S)O[C@H]4[C@@H](O)[C@H](n6cnc7c(=O)[nH]c(N)nc76)O[C@@H]4COP(O)(=S)O[C@H]4[C@@H](O)[C@H](n6cnc7c(=O)[nH]c(N)nc76)O[C@@H]4COP(O)(=S)O[C@H]4[C@@H](O)[C@H](n6ccc(N)nc6=O)O[C@@H]4COP(O)(=S)O[C@H]4[C@H]6O[C@H](C)[C@]4(COP(O)(=S)O[C@H]4[C@H]7O[C@H](C)[C@]4(CO)O[C@H]7n4ccc(=O)[nH]c4=O)O[C@H]6n4cc(C)c(N)nc4=O)O[C@H]5n4ccc(=O)[nH]c4=O)[C@@H](C)O[C@@H]2[C@@H]3O)c(=O)nc1N` (stereo partly specified), the Activity entry in the data set with Mus musculus [4], with Mus musculus [5], in the data set with Mus musculus [6], in the data set with Mus musculus [7], with Mus musculus [10] and in the data set on Mus musculus [11] was “Toxic” each time. In addition, the Activity entry in the data set with Mus musculus [12] and in the data set with Mus musculus [13] was “Toxic” each time. Besides, the outcome in the data set with Mus musculus [8] was Active. Further, the ED50 with Mus musculus [2] stood at 13 mg/kg. Further, half-maximal inhibition with bEND (IC50) was put at 10.3 nM. Further, the Stability in the data set on Mus musculus [9] worked out at 25 µg/g. Further, the Tm in the data set listed under Mus musculus [3] is 58.9 °C.

As to `COC[C@H]1O[C@H]2[C@H](n3ccc(=O)[nH]c3=O)O[C@]1(COP(O)(=S)O[C@H]1[C@H]3O[C@H](COC)[C@]1(COP(O)(=S)OC[C@H]1O[C@@H](n4cnc5c(N)ncnc54)[C@H](O)[C@@H]1OP(O)(=S)OC[C@H]1O[C@@H](n4cc(C)c(=O)[nH]c4=O)[C@H](O)[C@@H]1OP(O)(=S)OC[C@H]1O[C@@H](n4cnc5c(=O)[nH]c(N)nc54)[C@H](O)[C@@H]1OP(O)(=S)OC[C@H]1O[C@@H](n4cnc5c(=O)[nH]c(N)nc54)[C@H](O)[C@@H]1OP(O)(=S)OC[C@H]1O[C@@H](n4ccc(N)nc4=O)[C@H](O)[C@@H]1OP(O)(=S)OC[C@H]1O[C@@H](n4cc(C)c(=O)[nH]c4=O)[C@H](O)[C@@H]1OP(O)(=S)OC[C@H]1O[C@@H](n4cnc5c(=O)[nH]c(N)nc54)[C@H](O)[C@@H]1OP(O)(=S)OC[C@H]1O[C@@H](n4ccc(N)nc4=O)[C@H](O)[C@@H]1OP(O)(=S)OC[C@H]1O[C@@H](n4cnc5c(N)ncnc54)[C@H](O)[C@@H]1OP(O)(=S)OC[C@H]1O[C@@H](n4cnc5c(=O)[nH]c(N)nc54)[C@H](O)[C@@H]1OP(O)(=S)OC[C@]14O[C@@H](n5ccc(N)nc5=O)[C@H](O[C@@H]1COC)[C@@H]4OP(O)(=S)OC[C@]14O[C@@H](n5ccc(=O)[nH]c5=O)[C@H](O[C@@H]1COC)[C@@H]4O)O[C@H]3n1ccc(N)nc1=O)[C@H]2O` (stereo partly specified), the Activity result in the data set on Mus musculus [1] is “Non-toxic”.
